Data as given in ChEMBL document CHEMBL1671867, “Novel polymyxin derivatives carrying only three positive charges are effective antibacterial agents” (Antimicrob Agents Chemother, 2008).
Converted amounts (≈) assume the structure as drawn.

Legend:
Type in all cases: functional
Pseudomonas aeruginosa [1] = assay: (§1) Antibacterial activity against Pseudomonas aeruginosa ATCC 27853by Etest method in presence of […] NAB739
Pseudomonas aeruginosa [2] = assay: as §1; remark: listed apart in the source
Pseudomonas aeruginosa [3] = assay: Antibacterial activity against Pseudomonas aeruginosa ATCC 27853by Etest method
In short: (§2)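 MICs of the antibiotic taken from E-strips on Mueller-Hinton agar, run both with and without peptide. […] Inoculum was prepared per the strip manufacturer, matching CLSI M2-A9.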

Acinetobacter baumannii [4] = assay: Antibacterial activity against Acinetobacter baumannii F264 by Etest method in presence of NAB739
Acinetobacter baumannii [5] = assay: Antibacterial activity against Acinetobacter baumannii F264 by Etest method in presence of 1 ug/ml NAB739
Acinetobacter baumannii [6] = assay: Antibacterial activity against Acinetobacter baumannii F264 by Etest method in presence of 0.5 ug/ml NAB739
Acinetobacter baumannii [7] = assay: (§3) Antibacterial activity against Acinetobacter baumannii F264 by Etest method in presence of […] NAB739
Acinetobacter baumannii [8] = assay: Antibacterial activity against Acinetobacter baumannii F264 by Etest method
In short: (§4)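 E-strip MIC on Mueller-Hinton agar without added peptide; inoculum per manufacturer, matching CLSI M2-A9.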

Acinetobacter baumannii [9] = assay: as §3; remark: listed apart in the source
Acinetobacter baumannii [10] = assay: Antibacterial activity against Acinetobacter baumannii ATCC 19606 by Etest method in presence of NAB739
Acinetobacter baumannii [11] = assay: Antibacterial activity against Acinetobacter baumannii ATCC 19606 by Etest method in presence of 1 ug/ml NAB739
Acinetobacter baumannii [12] = assay: Antibacterial activity against Acinetobacter baumannii ATCC 19606 by Etest method in presence of 0.5 ug/ml NAB739
Acinetobacter baumannii [13] = assay: (§5) Antibacterial activity against Acinetobacter baumannii ATCC 19606 by Etest method in presence of […] NAB739
Acinetobacter baumannii [14] = assay: as §5; remark: listed apart in the source
Acinetobacter baumannii [15] = assay: Antibacterial activity against Acinetobacter baumannii ATCC 19606 by Etest method
Pseudomonas aeruginosa [16] = assay: Antibacterial activity against Pseudomonas aeruginosa ATCC 27853by Etest method in presence of 0.5 ug/ml NAB739; in short: as §2
Pseudomonas aeruginosa [17] = assay: Antibacterial activity against Pseudomonas aeruginosa ATCC 27853by Etest method in presence of 1 ug/ml NAB739; in short: as §2
Pseudomonas aeruginosa [18] = assay: Antibacterial activity against Pseudomonas aeruginosa ATCC 27853by Etest method in presence of 2 ug/ml NAB739
Escherichia coli [19] = assay: Antibacterial activity against Escherichia coli ATCC […] by Etest method in presence of NAB7061
Escherichia coli [20] = assay: Antibacterial activity against Escherichia coli ATCC 25992 by Etest method; in short: as §4
Escherichia coli [21] = assay: Antibacterial activity against Escherichia coli ATCC […] by Etest method in presence of 1 ug/ml NAB7061
Escherichia coli [22] = assay: Antibacterial activity against Escherichia coli ATCC […] by Etest method in presence of 2 ug/ml NAB7062
Escherichia coli [23] = assay: Antibacterial activity against Escherichia coli ATCC […] by Etest method in presence of 4 ug/ml NAB7064
Escherichia coli [24] = assay: Ratio of the MIC for Escherichia coli ATCC 25992 in the absence of NAB7061 to MIC for Escherichia coli ATCC 25992 in the presence of 4 ug/ml of NAB7061
Escherichia coli [25] = assay: Antibacterial activity against Escherichia coli IH3080 by Etest method; in short: as §4
Escherichia coli [26] = assay: Antibacterial activity against Escherichia coli IH3080 by Etest method in presence of 1 ug/ml NAB7061
Escherichia coli [27] = assay: Antibacterial activity against Escherichia coli IH3080 by Etest method in presence of 2 ug/ml NAB7062
Escherichia coli [28] = assay: Antibacterial activity against Escherichia coli IH3080 by Etest method in presence of 4 ug/ml NAB7064
Escherichia coli [29] = assay: Ratio of the MIC for Escherichia coli IH3080 in the absence of NAB7061 to MIC for Escherichia coli IH3080 in the presence of 4 ug/ml of NAB7061
Escherichia coli [30] = assay: Antibacterial activity against Escherichia coli IH3080 by Etest method in presence of NAB7061
Klebsiella pneumoniae [31] = assay: Antibacterial activity against Klebsiella pneumoniae ATCC 13883 by Etest method; in short: as §2
Klebsiella pneumoniae [32] = assay: Antibacterial activity against Klebsiella pneumoniae ATCC 13883 by Etest method in presence of 1 ug/ml NAB7061; in short: as §2
Klebsiella pneumoniae [33] = assay: Antibacterial activity against Klebsiella pneumoniae ATCC 13883 by Etest method in presence of 2 ug/ml NAB7061; in short: as §2
Klebsiella pneumoniae [34] = assay: Antibacterial activity against Klebsiella pneumoniae ATCC 13883 by Etest method in presence of 4 ug/ml NAB7061; in short: as §2
Klebsiella pneumoniae [35] = assay: Ratio of the MIC for Klebsiella pneumoniae ATCC 13883 in the absence of NAB7061 to MIC for Klebsiella pneumoniae ATCC 13883 in the presence of 4 ug/ml of NAB7061
Klebsiella pneumoniae [36] = assay: Antibacterial activity against Klebsiella pneumoniae ATCC 13883 by Etest method in presence of NAB7061; in short: as §2
Enterobacter cloacae [37] = assay: Antibacterial activity against Enterobacter cloacae ATCC 23355 by Etest method; in short: as §4
Enterobacter cloacae [38] = assay: Antibacterial activity against Enterobacter cloacae ATCC 23355 […] by Etest method in presence of 1 ug/ml NAB7061
Enterobacter cloacae [39] = assay: Antibacterial activity against Enterobacter cloacae ATCC 23355 […] by Etest method in presence of 2 ug/ml NAB7062
Enterobacter cloacae [40] = assay: Antibacterial activity against Enterobacter cloacae ATCC 23355 […] by Etest method in presence of 4 ug/ml NAB7064
Enterobacter cloacae [41] = assay: Ratio of the MIC for Enterobacter cloacae ATCC 23355 in the absence of NAB7061 to MIC for Enterobacter cloacae ATCC 23355 […] in the presence of 4 ug/ml of NAB7061
Enterobacter cloacae [42] = assay: Antibacterial activity against Enterobacter cloacae ATCC 23355 […] by Etest method in presence of NAB7061

Structure (SMILES)	fractional inhibitory concentration index (FICI) (Escherichia coli [19])	MIC (Escherichia coli [20]) [µg/mL]	MIC (Escherichia coli [21]) [µg/mL]	MIC (Escherichia coli [22]) [µg/mL]	MIC (Escherichia coli [23]) [µg/mL]	Ratio (Escherichia coli [24])	MIC (Escherichia coli [25]) [µg/mL]	MIC (Escherichia coli [26]) [µg/mL]	MIC (Escherichia coli [27]) [µg/mL]	MIC (Escherichia coli [28]) [µg/mL]	Ratio (Escherichia coli [29])	MIC (Escherichia coli [30]) [µg/mL]	MIC (Klebsiella pneumoniae [31]) [µg/mL]	MIC (Klebsiella pneumoniae [32]) [µg/mL]	MIC (Klebsiella pneumoniae [33]) [µg/mL]	MIC (Klebsiella pneumoniae [34]) [µg/mL]	Ratio (Klebsiella pneumoniae [35])	MIC (Klebsiella pneumoniae [36]) [µg/mL]	MIC (Enterobacter cloacae [37]) [µg/mL]	MIC (Enterobacter cloacae [38]) [µg/mL]	also measured
CN[C@H](CC(C)C)C(=O)N[C@H]1C(=O)N[C@@H](CC(N)=O)C(=O)N[C@H]2C(=O)N[C@H]3C(=O)N[C@H](C(=O)N[C@H](C(=O)O)c4cc(O)cc(O)c4-c4cc3ccc4O)[C@H](O)c3ccc(c(Cl)c3)Oc3cc2cc(c3O[C@@H]2O[C@H](CO)[C@@H](O)[C@H](O)[C@H]2O[C@H]2C[C@](C)(N)[C@H](O)[C@H](C)O2)Oc2ccc(cc2Cl)[C@H]1O [VANCOMYCIN]	–	–	–	–	–	–	–	–	–	–	–	–	–	–	–	–	–	–	–	–	MIC (Pseudomonas aeruginosa [1]): > 256 µg/mL; MIC (Pseudomonas aeruginosa [2]): > 256 µg/mL; MIC (Pseudomonas aeruginosa [3]): > 256 µg/mL; fractional inhibitory concentration index (FICI) (Acinetobacter baumannii [4]): <=0.188; MIC (Acinetobacter baumannii [5]): 1 µg/mL; MIC (Acinetobacter baumannii [6]): 3 µg/mL; MIC (Acinetobacter baumannii [7]): 16 µg/mL; MIC (Acinetobacter baumannii [8]): > 256 µg/mL; MIC (Acinetobacter baumannii [9]): 256 µg/mL; fractional inhibitory concentration index (FICI) (Acinetobacter baumannii [10]): <=0.156; MIC (Acinetobacter baumannii [11]): 1 µg/mL; MIC (Acinetobacter baumannii [12]): 3 µg/mL; MIC (Acinetobacter baumannii [13]): 8 µg/mL; MIC (Acinetobacter baumannii [14]): 64 µg/mL; MIC (Acinetobacter baumannii [15]): > 256 µg/mL; MIC (Pseudomonas aeruginosa [16]): > 256 µg/mL; MIC (Pseudomonas aeruginosa [17]): > 256 µg/mL; MIC (Pseudomonas aeruginosa [18]): > 256 µg/mL
CC[C@H]1OC(=O)[C@H](C)[C@@H](O[C@H]2C[C@@](C)(OC)[C@@H](O)[C@H](C)O2)[C@H](C)[C@@H](O[C@@H]2O[C@H](C)C[C@H](N(C)C)[C@H]2O)[C@](C)(O)C[C@@H](C)C(=O)[C@H](C)[C@@H](O)[C@]1(C)O [ERYTHROMYCIN]	0.188	32 (≈ 43.6 µM)	6	2	0.75	32	16 (≈ 21.8 µM)	4	2	0.38	32	0.25	24 (≈ 32.7 µM)	4	2	0.5	24	≤ 0.143	64 (≈ 87.2 µM)	48	MIC (Enterobacter cloacae [39]): 8 µg/mL; MIC (Enterobacter cloacae [40]): 1.5 µg/mL; Ratio (Enterobacter cloacae [41]): 21; MIC (Enterobacter cloacae [42]): 0.375 µg/mL
CC[C@H]1OC(=O)[C@H](C)[C@@H](O[C@H]2C[C@@](C)(OC)[C@@H](O)[C@H](C)O2)[C@H](C)[C@@H](O[C@@H]2O[C@H](C)C[C@H](N(C)C)[C@H]2O)[C@](C)(O)C[C@@H](C)CN(C)[C@H](C)[C@@H](O)[C@]1(C)O [AZITHROMYCIN]	0.157	3 (≈ 4.01 µM)	0.5	0.19	0.094	24	2 (≈ 2.67 µM)	0.75	0.19	0.064	31	0.173	2 (≈ 2.67 µM)	0.19	0.19	0.047	31	≤ 0.126	6 (≈ 8.01 µM)	4	MIC (Enterobacter cloacae [39]): 1.5 µg/mL; MIC (Enterobacter cloacae [40]): 0.19 µg/mL; Ratio (Enterobacter cloacae [41]): 32; MIC (Enterobacter cloacae [42]): 0.438 µg/mL
